Our source for the IC50 values is ChEMBL document CHEMBL1122743, “Structure-activity relationship study of the inhibition of adrenal cortical 11 beta-hydroxylase by new metyrapone analogues” (J Med Chem, 1984).

Where only a bound is given, the exact number is not on record here.

For the experiment, the target named is T1, Cytochrome P450 11B1, mitochondrial (Bos taurus, UniProt P15150).
T1 sequence (P15150 whole entry): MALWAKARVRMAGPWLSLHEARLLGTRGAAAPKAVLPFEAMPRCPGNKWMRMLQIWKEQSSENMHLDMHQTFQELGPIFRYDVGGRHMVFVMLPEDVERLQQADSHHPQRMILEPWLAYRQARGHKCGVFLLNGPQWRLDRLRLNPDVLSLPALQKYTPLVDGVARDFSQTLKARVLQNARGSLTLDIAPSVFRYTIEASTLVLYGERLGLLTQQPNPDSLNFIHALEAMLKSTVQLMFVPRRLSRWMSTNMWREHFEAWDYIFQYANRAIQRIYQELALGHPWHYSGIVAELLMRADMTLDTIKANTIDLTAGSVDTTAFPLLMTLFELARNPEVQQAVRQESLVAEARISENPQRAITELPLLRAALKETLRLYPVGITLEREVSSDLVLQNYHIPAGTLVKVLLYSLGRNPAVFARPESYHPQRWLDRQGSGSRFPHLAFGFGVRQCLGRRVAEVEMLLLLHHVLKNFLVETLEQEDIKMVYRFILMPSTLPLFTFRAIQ
The experiment can be described thus: Evaluated for inhibition of bovine adrenal cortical mitochondrial 11 beta-hydroxylase. Type of experiment: functional. In outline:
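Crude lyophilized, defatted adrenal cortical mitochondria (300 µg) plus 15.0 µM purified adrenodoxin, in 0.50 mL of 50 mM potassium phosphate pH 7.40. Additions: 200 µM DOC with [3H]DOC tracer, 16 mM MgCl2, 4.6% propylene glycol, inhibitor (final 1% ethanol). Preincubated 5 min at 37 °C, then started with 1.5 mM NADPH. Products extracted into CH2Cl2, separated by TLC, counted by scintillation. Percent inhibition versus 1% ethanol controls; duplicates.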

In general, IC50 refers to the midpoint of a concentration-inhibition curve. Read a low IC50 as greater potency. Regarding `CC(C)(c1cccnc1)C(O)c1ccccc1` (stereo not given), it took 1.53 µM to reach half-maximal inhibition (IC50). That is a single-digit micromolar value.

`CC(C)(c1cccnc1)C(Cl)c1cccnc1` (stereo not given) gave a half-maximal inhibitory concentration (IC50) of 7.25 µM.

`CC(C)(Cc1ccccc1)c1cccnc1` showed a concentration for half-maximal inhibition (IC50) of 0.66 µM. This IC50 is about 11-fold lower than that of the compound before.

Regarding `CC(C)(C(=O)c1ccccc1)c1cccnc1`, it took 3.3 µM to reach half-maximal inhibition (IC50). Against the preceding compound, the IC50 is about 5-fold higher.

The compound `CC(C)(Cc1cccnc1)c1cccnc1` had a half-maximal inhibitory concentration (IC50) of 2.64 µM.

Take `CC(=O)NC(c1cccnc1)C(C)(C)c1cccnc1` (stereo not given): the half-maximal inhibitory concentration (IC50) turned out to be 87.5 µM. This IC50 is about 33-fold higher than that of the compound before.

`COC(c1cccnc1)C(C)(C)c1cccnc1` (stereo not given): the IC50 worked out at 7.3 µM.

In turn, `CC(C)(c1cccnc1)C(Cl)c1ccccc1` (stereo not given) registered an IC50 of 1.63 µM.

For the compound `CC(C)(c1cccnc1)C(I)c1cccnc1` (stereo not given), the IC50 was 5.36 µM.

The compound `CC(C)(C(=O)c1cccnc1)c1cccnc1` [METYRAPONE] came in with an IC50 of 7.83 µM.

As for `CC(C)(c1cccnc1)C(O)c1cccnc1` (stereo not given) [METYRAPOL], it took 7.05 µM to reach half-maximal inhibition (IC50).

On to `O=C(Cc1cccnc1)c1ccccc1`, for which the midpoint of inhibition, the IC50, lay at 158 µM.

On to `CC(C)(c1cccnc1)C(N)c1cccnc1` (stereo not given), for which the IC50 is above 1000 µM.

The compound `CC(C)(C(=NO)c1cccnc1)c1cccnc1` registered an IC50 of 4.78 µM.

For the compound `CC(C(=O)c1ccccc1)c1cccnc1` (stereo not given), the IC50 turned out to be 7.72 µM. Compared with the last compound, the IC50 is about 1.6-fold higher.
